Assay results from different studies.
Target: Serine/threonine-protein kinase pim-2 (PIM2, Homo sapiens, UniProt Q9P1W9)

The remaining activity of `CC(C)(C)c1cc(C=C(C#N)C#N)cc(Br)c1O` is reported as 115% (enzyme activity; inhibitor; 0.5 µM).
`C#Cc1n[nH]c2c(-c3cn(C(C)c4ccccn4)c(=O)[nH]c3=O)cc(F)cc12` (stereo not drawn) has an inhibition of -1.5% (enzyme activity; inhibitor; 1 µM).
With `N#CC1(c2ccccn2)CCN(Cc2cc(C(=O)O)c(=O)n3ccccc23)CC1` the remaining binding was 100% (cell-free assay; competition with immobilised ligand; 1 µM).
With `C#Cc1n[nH]c2c(-c3cn([C@@H](C)c4ccccc4)c(=O)[nH]c3=O)cc(F)cc12` the inhibition was 3.2% (enzyme activity; inhibitor; 0.1 µM).
`Cn1cc(-c2cccc(N3CCc4c(sc5c4CC(C)(C)C5)C3=O)c2CO)cc(Nc2ccncn2)c1=O` gave an inhibition of 1% (enzyme activity; inhibitor; 1 µM).
`COc1ncccc1-c1cnn2ccc(N3CCN(C(=O)OC(C)C)CC3)nc12` gave a remaining binding of 100% (binding; competition with immobilised ligand; 1 µM).
`COc1cc(Nc2ncc(F)c(Nc3ccc4c(n3)NC(=O)C(C)(C)O4)n2)cc(OC)c1OC` gave an inhibition of 0% (binding; competition with immobilised ligand; 10 µM).
For `O=c1[nH]c2ccccc2n1C1CCN(Cc2ccc(-c3[nH]c4cc5ncnc5cc4nc3-c3ccccc3)cc2)CC1`, the remaining signal was 111% (cell-free assay; 0.5 µM).
With `Cn1cc(-c2cc(F)cc(N3CCn4c(cc5c4CCCC5)C3=O)c2CO)cc(Nc2ccc(N3CCN(C4COC4)CC3)cn2)c1=O` the inhibition was -1% (enzyme activity; inhibitor; 0.1 µM).
`Cn1cncc1[C@](O)(COc1ccc(C#N)cc1-c1ccc(OC(F)(F)F)cc1)c1ccc(C#N)cc1` has a remaining binding of 84% (cell-free assay; competition with immobilised ligand; 1 µM).
With `Nc1ncc(-c2nc(N3CCOCC3)nc(N3CCOCC3)n2)c(C(F)F)n1` the remaining binding was 92% (binding; competition with immobilised ligand; 10 µM).
With `Cc1nn(C)cc1-c1nc2c(N3CCN(Cc4ccc(Cl)cc4)CC3)c(Cl)cnc2[nH]1` the remaining binding was 100% (binding; competition with immobilised ligand; 1 µM).
